# Measured values as given in ChEMBL document CHEMBL3286242, “Design, synthesis and biological evaluation of arylcinnamide hybrid derivatives as novel anticancer agents” (Eur J Med Chem, 2014).
# Activity calls are given as the source filed them. No cut-off for these calls is given here.
# Key:
# [1] = system: L1210; assay: Cytotoxicity against mouse L1210 cells; type: functional, cell-based
# [2] = system: PBMC; assay: Cytotoxicity against human resting PBMC assessed as growth inhibition after 72 hrs by MTT assay; type: cell-based
# In short: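 Healthy-donor PBMC from Lymphoprep gradient, rested overnight in RPMI-1640/10% FBS; non-adherent cells at 5 × 10^5 cells/mL without PHA, treated 72 h with varying concentrations; viability by MTT; IC50 mean ± SEM, three separate experiments.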
# [3] = system: HeLa; assay: Induction of apoptosis in human HeLa cells assessed as reduction in Bcl-2 protein expression at 1 to 2.5 uM by Western blotting analysis; type: functional, cell-based; settings: TDE = time-dependent effect
# In short: (§1)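 HeLa cells treated at indicated concentrations and times; washed in cold PBS, lysed 30 min at 0 °C, cleared at 15 000 × g; 20 μg protein resolved on 7.5–15% gradient SDS-PAGE, blotted to PVDF, primary antibodies 2 h room temperature, peroxidase secondary 60 min, ECL detection; β-actin reprobe for loading.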
# [4] = system: HeLa; assay: Induction of apoptosis in human HeLa cells assessed as increase in Bax protein expression at 1 to 2.5 uM after 24 to 48 hrs by Western blotting analysis; type: functional, cell-based
# [5] = system: HeLa; assay: Induction of apoptosis in human HeLa cells assessed as GSH depletion after 24 hrs by CMFDA staining-based flow cytometry; type: functional, cell-based
# In short: (§2)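 HeLa cells treated 24 h with compound, alone or with 100 μM NAC; harvested and loaded with 5 μM CMFDA, 30 min at 37 °C; intracellular GSH read as CMFDA fluorescence by flow cytometry; means ± SEM.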
# [6] = Cytotoxicity against human SEM cells assessed as growth inhibition after 72 hrs by MTT assay; type: functional, cell-based
# [7] = system: HT-29; assay: Cytotoxicity against human HT-29 cells assessed as growth inhibition after 72 hrs by MTT assay; type: functional, cell-based; settings: HT-29, 72 h
# [8] = system: CCRF-CEM; assay: Cytotoxicity against human CEM cells assessed as growth inhibition after 72 hrs by MTT assay; type: functional, cell-based
# [9] = Selectivity ratio of IC50 for human resting PBMC to IC50 for human CEM cells; type: ADME, cell-based, CCRF-CEM; settings: resting PBMC versus CEM cells, read-out: Ratio IC50
# [10] = system: HeLa; assay: Induction of apoptosis in human HeLa cells assessed as caspase activation at 2.5 uM after 48 hrs in presence of pan-caspase inhibitor z-VAD.fmk; type: functional, cell-based
# In short: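 HeLa cells given 2.5 μM compound for 48 h with or without 100 μM z-VAD.fmk pan-caspase inhibitor; viability measured; means ± SEM of three independent experiments, Student's t-test.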
# [11] = system: HeLa; assay: Cytotoxicity against human HeLa cells assessed as growth inhibition after 72 hrs by MTT assay; type: functional, cell-based
# [12] = system: HeLa; assay: Induction of apoptosis in human HeLa cells assessed as GSH depletion at 1 to 2.5 uM after 24 hrs by CMFDA staining-based flow cytometry in presence of N-acetylcysteine; type: functional, cell-based; in short: as §2
# [13] = system: LoVo; assay: Resistance ratio of IC50 for human LoVo/DX cells to IC50 for human LoVo cells; type: functional
# In short: (§3)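 Ratio of IC50 in resistant line to IC50 in parental line (CEMVbl-100/CEM; LoVoDoxo/LoVo), each IC50 from 72 h MTT dose–response curves, ≥3 independent experiments.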
# [14] = system: PBMC; assay: Cytotoxicity against human PHA-stimulated PBMC assessed as growth inhibition after 72 hrs by MTT assay; type: functional, cell-based
# [15] = system: HeLa; assay: Induction of apoptosis in human HeLa cells assessed as caspase-3 activation at 1 to 2.5 uM by Western blotting analysis; type: functional, cell-based; settings: TDE = time-dependent effect; in short: as §1
# [16] = system: HeLa; assay: Cell cycle arrest in human HeLa cells assessed as reduction in S phase after 24 hrs by propidium iodide staining-based flow cytometry; type: functional
# In short: (§4)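 HeLa cells in exponential growth (2.5 × 10^5) treated 24 h at various concentrations; ethanol-fixed (70%, ice-cold), lysed with RNase A/0.1% Triton X-100, PI-stained; DNA content by flow cytometry, phase percentages from DNA histograms.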
# [17] = system: HeLa; assay: Induction of DNA damage in human HeLa cells assessed as increase in gammaH2A.X protein expression at 1 to 2.5 uM after 48 hrs by Western blotting analysis; type: functional, cell-based
# [18] = Cytotoxicity against human LoVo/DX cells assessed as growth inhibition after 72 hrs by MTT assay; type: functional, cell-based
# [19] = system: Jurkat; assay: Cytotoxicity against human Jurkat cells assessed as growth inhibition after 72 hrs by MTT assay; type: functional, cell-based
# [20] = system: HeLa; assay: Induction of apoptosis in human HeLa cells assessed as reduction in Mcl-1 protein expression at 2.5 uM after 48 hrs by Western blotting analysis; type: functional, cell-based; in short: as §1
# [21] = system: HeLa; assay: Induction of apoptosis in human HeLa cells assessed as PARP cleavage at 1 to 2.5 uM by Western blotting analysis; type: functional, cell-based; settings: TDE = time-dependent effect; in short: as §1
# [22] = Cytotoxicity against human CEM/VBL100 cells assessed as growth inhibition after 72 hrs by MTT assay; type: functional, cell-based; settings: CEM/VBL100, 72 h
# [23] = system: HeLa; assay: Induction of apoptosis in human HeLa cells at 0.62 to 5 uM after 24 to 48 hrs by Annexin V/FITC staining-based flow cytometry; type: functional, cell-based
# In short: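 HeLa cells treated 24 or 48 h at indicated concentrations, then stained with annexin-V-FITC plus PI; flow cytometry with 488 nm excitation, 525 and 585 nm emission; live, early/late apoptotic and necrotic populations distinguished; means of three independent experiments.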
# [24] = system: CCRF-CEM; assay: Resistance ratio of IC50 for human CEM/VBL100 cells to IC50 for human CEM cells; type: functional; in short: as §3
# [25] = system: HeLa; assay: Induction of apoptosis in human HeLa cells assessed as increase in Bak protein expression at 1 to 2.5 uM after 24 to 48 hrs by Western blotting analysis; type: functional, cell-based
# [26] = system: HeLa; assay: Induction of apoptosis in human HeLa cells assessed as caspase-8 activation at 1 to 2.5 uM after 24 to 48 hrs by Western blotting analysis; type: functional, cell-based; in short: as §1
# [27] = system: HeLa; assay: Induction of apoptosis in human HeLa cells assessed as reduction in Bcl-2 protein expression at 1 to 2.5 uM after 48 hrs by Western blotting analysis; type: functional, cell-based; in short: as §1
# [28] = system: HeLa; assay: Induction of apoptosis in human HeLa cells assessed as PARP cleavage after 24 to 48 hrs by Western blotting analysis; type: functional, cell-based; in short: as §1
# [29] = system: LoVo; assay: Cytotoxicity against human LoVo cells assessed as growth inhibition after 72 hrs by MTT assay; type: functional, cell-based
# [30] = Selectivity ratio of IC50 for human resting PBMC to IC50 for human Jurkat cells; type: ADME, cell-based; settings: resting PBMC versus Jurkat cells, read-out: Ratio IC50
# [31] = target: Tubulin (Homo sapiens) (UniProt P68371+Q9H4B7+P0DPH7+P68366+Q13509+Q71U36+P04350+Q3ZCM7+P07437+P68363+Q9BQE3+Q6PEY2+Q13885+Q9BVA1+Q9BUF5); assay: Inhibition of tubulin polymerization in human HeLa cells assessed as microtubule disruption at 2.5 to 5 uM after 24 hrs by immunofluorescence microscopy relative to untreated control; type: cell-based
# In short: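 HeLa cells exposed 24 h to 2.5 or 5.0 μM versus untreated; fixed in cold 4% formaldehyde 15 min, stained with anti-β-tubulin monoclonal (1:1000) and Alexa secondary (1:2000), DAPI counterstain; imaged by confocal microscopy at 20×.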
# [32] = target: Tubulin (Bos taurus) (UniProt Q6B856+Q862L2+Q862F3); assay: Inhibition of bovine brain tubulin polymerization at 20 uM by turbidimetry
# In short: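 Purified bovine brain tubulin (10 μM) preincubated with compound in glutamate buffer at 30 °C, cooled to 0 °C, GTP added, then warmed to 30 °C in cuvettes; assembly followed turbidimetrically; concentrations up to 20 μM.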
# [33] = system: HeLa; assay: Cell cycle arrest in human HeLa cells assessed as accumulation at G2/M phase after 24 hrs by propidium iodide staining-based flow cytometry; type: functional; in short: as §4
# [34] = system: HeLa; assay: Induction of apoptosis in human HeLa cells assessed as caspase-9 activation at 1 to 2.5 uM after 24 to 48 hrs by Western blotting analysis; type: functional, cell-based; in short: as §1
# [35] = system: MCF7; assay: Cytotoxicity against human MCF7 cells assessed as growth inhibition after 72 hrs by MTT assay; type: functional, cell-based; settings: MCF7, 72 h
# [36] = system: HeLa; assay: Induction of apoptosis in human HeLa cells assessed as increase in Bid protein expression at 1 uM after 24 hrs by Western blotting analysis; type: functional, cell-based
# [37] = system: HeLa; assay: Induction of apoptosis in human HeLa cells assessed as caspase-3 activation after 24 to 48 hrs by Western blotting analysis; type: functional, cell-based; in short: as §1
smiles,measurement,setting,value
C=C(Br)C(=O)O,IC50,[1],> 120000 nM
C=C(Br)C(=O)Nc1cccc(/C=C/C(=O)Nc2ccc(N3CCOCC3)cc2)c1,IC50,[2],4000 nM
same,Activity,[3],tde
same,Activity,[4],inactive
same,Activity,[5],Dose-dependent effect
same,IC50,[6],57 nM
same,IC50,[7],1600 nM
same,IC50,[8],610 nM
same,selectivity ratio,[9],10
same,Activity,[10],inactive
same,IC50,[11],430 nM
same,Activity,[12],inactive
same,Ratio IC50,[13],2
same,IC50,[14],500 nM
same,Activity,[15],tde
same,Activity,[16],Active
same,Activity,[17],Active
same,IC50,[18],1050 nM
same,IC50,[19],40 nM
same,Activity,[20],Active
same,Activity,[21],tde
same,IC50,[22],410 nM
same,Activity,[23],Active
same,Ratio IC50,[24],0.7
same,Activity,[25],inactive
same,Activity,[26],Active
same,Activity,[27],Active
same,Activity,[28],Dose-dependent effect
same,IC50,[29],510 nM
same,selectivity ratio,[30],10
same,inhibition,[31],inactive
same,inhibition,[32],inactive
same,Activity,[33],Dose-dependent effect
same,Activity,[34],inactive
same,IC50,[35],2600 nM
same,Activity,[36],inactive
same,Activity,[37],Dose-dependent effect
